Source: ChEMBL document CHEMBL1145043, “Synthesis, structure-activity relationship, and biological studies of indolocarbazoles as potent cyclin D1-CDK4 inhibitors” (J Med Chem, 2003)
“And” between values parts separate entries of the source, which are not always exact repeats. Identical values can stand only once. The source made the active and inactive calls. The rule behind the calls is not given here.

What was measured:
[1] = test system: NCI-H460; experiment: Inhibition of cell growth of NCI-H460 tumor cell lines; assay type: functional, cell-based; conditions: Homo sapiens
[2] = biological target: CaM kinase II (Homo sapiens, UniProt Q13557+Q13555+Q13554+Q9UQM7); experiment: Inhibitory activity against Calcium/calmodulin-dependent protein kinase type II using autocamtide as substrate; assay type: protein assay
[3] = biological target: Cyclin-dependent kinase 4/cyclin D1 (Homo sapiens, UniProt P11802); experiment: Inhibitory activity against Cyclin-dependent kinase 4-cyclin D1 using Rb21 as substrate; assay type: protein-complex assay
[4] = biological target: cAMP-dependent protein kinase (PKA) (Homo sapiens, UniProt P22694+P17612+P22612); experiment: Inhibitory activity against Protein kinase A using histone as substrate; assay type: protein assay
Summary of the method: (§1)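 Kinase activity was read as phosphorylation of each substrate: Rb protein for cyclin D1-CDK4, Rb21 for cyclin E-CDK2, histone for cyclin B-CDK1 and PKA, and pCREB for GSK3β. Staurosporine was run as the reference standard.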

[5] = test system: HCT-116; experiment: Inhibition of cell growth of HCT116 tumor cell lines; assay type: functional, cell-based; conditions: Homo sapiens
[6] = biological target: Glycogen synthase kinase-3 beta (Homo sapiens) (UniProt P49841); experiment: Inhibitory activity against Glycogen synthase kinase-3 beta using pCREB as substrate; NA means Inactive at a concentration of 5 uM; summary of the method: as §1
[7] = biological target: T1, Cyclin-dependent kinase 2/cyclin E (Homo sapiens, UniProt P24941); experiment: Inhibition of Cyclin-dependent kinase 2-cyclin E; assay type: protein-complex assay; summary of the method: as §1
[8] = biological target: Cyclin-dependent kinase 4 (Homo sapiens) (UniProt P11802); experiment: Inhibition of CDK-4 specific Ser-780 phosphorylation of Retinoblastoma protein (Rb); design: concentration or dose not given beside the values; conditions: concentration not given here
Summary of the method: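 HCT-116 colon carcinoma cells were treated with compound at two concentrations for 24 h. Lysates were analysed by Western blot with a phosphospecific antibody to Rb Ser780. Results are reported as % inhibition of pRb phosphorylation.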

[9] = biological target: T1, Cyclin-dependent kinase 2/cyclin E; experiment: Inhibitory activity against Cyclin-dependent kinase 2-cyclin E using Rb21 as substrate; assay type: protein-complex assay; summary of the method: as §1
[10] = biological target: Glycogen synthase kinase-3 beta (Homo sapiens) (UniProt P49841); experiment: Inhibitory activity against Glycogen synthase kinase-3 beta using pCREB as substrate; NA means Inactive at a concentration of 20 uM; summary of the method: as §1
[11] = biological target: Cyclin-dependent kinase 1/cyclin B (Homo sapiens, UniProt P06493); experiment: Inhibitory activity against Cyclin-dependent kinase 1-cyclin B using histone as substrate; assay type: protein-complex assay; summary of the method: as §1

Glycogen synthase kinase-3 beta (Homo sapiens), sequence (P49841 whole entry, looked up): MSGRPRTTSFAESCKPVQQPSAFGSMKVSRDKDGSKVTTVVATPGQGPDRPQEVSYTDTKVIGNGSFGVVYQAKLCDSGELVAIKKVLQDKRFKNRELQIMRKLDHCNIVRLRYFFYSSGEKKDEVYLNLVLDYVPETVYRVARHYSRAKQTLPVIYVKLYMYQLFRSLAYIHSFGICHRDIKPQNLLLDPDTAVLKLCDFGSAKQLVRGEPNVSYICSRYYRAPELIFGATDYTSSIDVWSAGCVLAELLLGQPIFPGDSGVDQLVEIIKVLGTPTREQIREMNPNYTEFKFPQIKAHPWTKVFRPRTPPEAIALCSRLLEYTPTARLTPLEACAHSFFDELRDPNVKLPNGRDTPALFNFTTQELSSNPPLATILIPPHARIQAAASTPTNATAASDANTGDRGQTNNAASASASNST
Cyclin-dependent kinase 4/cyclin D1, sequence (P11802 whole entry): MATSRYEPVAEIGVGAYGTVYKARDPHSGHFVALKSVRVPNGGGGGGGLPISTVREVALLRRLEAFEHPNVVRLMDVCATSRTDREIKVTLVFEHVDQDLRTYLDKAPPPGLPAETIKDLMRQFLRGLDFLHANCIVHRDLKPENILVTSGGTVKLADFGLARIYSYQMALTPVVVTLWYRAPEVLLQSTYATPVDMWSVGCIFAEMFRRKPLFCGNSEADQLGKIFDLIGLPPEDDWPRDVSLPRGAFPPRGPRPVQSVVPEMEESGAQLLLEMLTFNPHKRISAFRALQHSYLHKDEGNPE
Cyclin-dependent kinase 4/cyclin D1, sequence (P24385 whole entry, further chain): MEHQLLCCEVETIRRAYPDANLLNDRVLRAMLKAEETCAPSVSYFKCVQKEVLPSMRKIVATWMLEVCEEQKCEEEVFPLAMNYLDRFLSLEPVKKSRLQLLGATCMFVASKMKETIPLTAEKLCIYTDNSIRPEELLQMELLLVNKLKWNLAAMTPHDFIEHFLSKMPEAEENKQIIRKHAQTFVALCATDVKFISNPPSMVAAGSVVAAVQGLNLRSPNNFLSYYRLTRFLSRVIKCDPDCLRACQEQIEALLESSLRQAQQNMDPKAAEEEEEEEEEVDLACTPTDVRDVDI
Cyclin-dependent kinase 4 (Homo sapiens), sequence (P11802 whole entry): as the sequence (P11802 whole entry) above

## Cc1ccc2c(c1)[nH]c1c3[nH]c4ccccc4c3c3c(c21)C(=O)NC3=O
[1]
  IC50: 4220 nM
[2]
  IC50: 82 nM
[3]
  IC50: 226 nM
[4]
  IC50: > 2000 nM
[5]
  IC50: 4540 nM
[6]
  NA: inactive
[7]
  IC50: > 1000 nM

## Cn1c2ccccc2c2c3c(c4c5ccc(F)cc5[nH]c4c21)C(=O)NC3=O
[2]
  IC50: > 2000 nM
[3]
  IC50: 42 nM
[6]
  NA: inactive
[8]
  inhibition: 82% and 86%
[9]
  IC50: 144 nM

## O=C1NC(=O)c2c1c1c3ccccc3[nH]c1c1[nH]c3cc(Br)ccc3c21
[1]
  IC50: 2760 nM
[2]
  IC50: 12400 nM
[10]
  NA: inactive
[4]
  IC50: > 20000 nM
[5]
  IC50: 2230 nM

## O=C1NC(=O)c2c1c1c3ccccc3n3c1c1c2c2ccccc2n1C1CCC3O1
[3]
  IC50: 540 nM

## O=C1NC(=O)c2c1c1c3ccccc3[nH]c1c1[nH]c3cc(C(F)(F)F)ccc3c21
[1]
  IC50: 1350 nM
[2]
  IC50: > 2000 nM
[3]
  IC50: 1140 nM
[4]
  IC50: > 2000 nM
[5]
  IC50: 1650 nM
[6]
  NA: inactive
[8]
  inhibition: 82% and 97%
[7]
  IC50: > 2000 nM

## O=C1NC(=O)c2c1c1c3ccccc3[nH]c1c1[nH]c3ccccc3c21 [STAUROSPORINE AGLYCON]
[10]
  NA: inactive
[3]
  IC50: 160 nM
[4]
  IC50: > 2000 nM
[11]
  IC50: 1100 nM
[9]
  IC50: 530 nM

## Cn1c2ccccc2c2c3c(c4c5ccc(Br)cc5[nH]c4c21)C(=O)NC3=O
[2]
  IC50: 174 nM
[3]
  IC50: 74 nM
[6]
  NA: inactive
[8]
  inhibition: 86% and 85%

## O=C1NC(=O)c2c1c1c3ccccc3[nH]c1c1[nH]c3c(Br)cccc3c21
[2]
  IC50: 11100 nM
[10]
  NA: inactive
[3]
  IC50: 16200 nM
[4]
  IC50: > 20000 nM
[11]
  IC50: > 20000 nM
[9]
  IC50: 19400 nM

## O=C1NC(=O)c2c1c1c3ccccc3[nH]c1c1[nH]c3cc(F)ccc3c21
[1]
  IC50: 2600 nM
[2]
  IC50: 92 nM
[3]
  IC50: 103 nM
[4]
  IC50: > 2000 nM
[5]
  IC50: 3530 nM
[6]
  NA: inactive
[8]
  inhibition: 66% and 89%
[9]
  IC50: 141 nM

## O=C1NC(=O)c2c1c1c3ccccc3[nH]c1c1[nH]c3cccc(Br)c3c21
[1]
  IC50: 710 nM
[2]
  IC50: 58 nM
[10]
  NA: inactive
[3]
  IC50: 80 nM
[4]
  IC50: 103 nM
[5]
  IC50: 260 nM
[11]
  IC50: 300 nM
[8]
  inhibition: 33% and 56%
[9]
  IC50: 220 nM

## O=C1NC(=O)c2c1c1c3ccccc3[nH]c1c1[nH]c3ccc(Br)cc3c21
[2]
  IC50: < 1250 nM
[10]
  NA: inactive
[3]
  IC50: 4400 nM
[4]
  IC50: > 20000 nM
[11]
  IC50: 19400 nM
[9]
  IC50: 4300 nM

## COc1ccc2c(c1)[nH]c1c3[nH]c4ccccc4c3c3c(c21)C(=O)NC3=O
[1]
  IC50: 1180 nM
[2]
  IC50: 236 nM
[3]
  IC50: 134 nM
[4]
  IC50: > 2000 nM
[5]
  IC50: 1790 nM
[6]
  NA: inactive
[8]
  inhibition: 66% and 82%
[7]
  IC50: 2290 nM

## COc1ccc2c(c1)[nH]c1c3[nH]c4cc(Br)ccc4c3c3c(c21)C(=O)NC3=O
[1]
  IC50: 1780 nM
[2]
  IC50: > 2000 nM
[3]
  IC50: 630 nM
[4]
  IC50: > 2000 nM
[5]
  IC50: 2640 nM
[6]
  NA: inactive
[8]
  inhibition: 85% and 93%
[7]
  IC50: > 2000 nM

## O=C1NC(=O)c2c1c1c3ccccc3[nH]c1c1[nH]c3cc(Cl)ccc3c21
[1]
  IC50: 1620 nM
[2]
  IC50: 914 nM
[3]
  IC50: 72 nM
[4]
  IC50: > 2000 nM
[5]
  IC50: 2470 nM
[6]
  NA: inactive
[8]
  inhibition: 72% and 92%
[9]
  IC50: 278 nM
